Assay [1] has as its system HCT-116. Put plainly: Cytotoxicity against human HCT116 cells after 72 hrs in presence of 10 uM exogenous nicotinic acid. In kind it is functional, cell-based. Particulars: HCT-116, 72 h. In a few lines:
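HCT116 colon carcinoma cells treated for 72 h with compound plus 10 μM exogenous nicotinic acid to test whether killing depends on Nampt; viability read out as cellular ATP levels.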

In assay [2] the test system is HCT-116. As to the kind of experiment: Cytotoxicity against human HCT116 cells after 72 hrs. In kind it is functional. Put shortly: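 HCT116 colon carcinoma cells treated with compound for 72 h; viability read out as cellular ATP levels.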
The target in assay [3] is T1, Nicotinamide phosphoribosyltransferase (Homo sapiens, UniProt P43490). As to the kind of experiment: Inhibition of nicotinamide phosphoribosyltransferase-catalyzed conversion of nicotinamide to nicotinamide mononucleotide. In a few lines: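 Coupled-enzyme format: Nampt turnover of nicotinamide to NMN monitored through a downstream coupled reaction; IC50 determined.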
Target sequence in this assay (P43490 whole entry): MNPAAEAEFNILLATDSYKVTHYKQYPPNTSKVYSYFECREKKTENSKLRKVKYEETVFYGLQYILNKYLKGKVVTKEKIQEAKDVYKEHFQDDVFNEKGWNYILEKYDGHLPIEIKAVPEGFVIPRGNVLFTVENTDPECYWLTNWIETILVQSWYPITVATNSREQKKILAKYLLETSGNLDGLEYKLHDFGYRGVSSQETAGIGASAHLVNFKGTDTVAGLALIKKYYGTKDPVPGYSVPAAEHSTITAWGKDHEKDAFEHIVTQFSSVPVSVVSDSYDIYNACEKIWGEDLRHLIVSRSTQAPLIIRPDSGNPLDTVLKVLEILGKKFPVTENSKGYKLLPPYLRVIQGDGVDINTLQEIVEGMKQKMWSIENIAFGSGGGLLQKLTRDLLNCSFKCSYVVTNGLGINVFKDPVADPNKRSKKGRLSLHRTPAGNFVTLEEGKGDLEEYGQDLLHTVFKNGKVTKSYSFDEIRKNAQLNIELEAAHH

The target in assay [4] is T1, Nicotinamide phosphoribosyltransferase. As to the kind of experiment: Inhibition of Nampt activity in H2O2-induced DNA damage in human MCF10A cells stably transfected with PIK3CA (H1047R) assessed as loss of PARP activity. In kind it is cell-based. Particulars: MCF-10A.
Target sequence in this assay (P43490 whole entry, looked up): as the sequence (P43490 whole entry) above
The target of assay [5] is Thymidylate synthase (Homo sapiens, UniProt P04818). As to the kind of experiment: Inhibition of thymidylate synthase.
The target in assay [6] is T1, Nicotinamide phosphoribosyltransferase. Put plainly: Inhibition of nicotinamide phosphoribosyltransferase-catalyzed conversion of nicotinamide to nicotinamide mononucleotide relative to untreated enzyme. Particulars: concentration not given here.
Target sequence in this assay (P43490 whole entry, looked up): as the sequence (P43490 whole entry) above
Assay [7] shares this target. As to the kind of experiment: Inhibition of nicotinamide phosphoribosyltransferase-mediated decrease in cellular NAD level.
Target sequence in this assay (P43490 whole entry): as above
The test system of assay [8] is WIL2. Put plainly: Cytotoxicity against human W1L2 cells. The format is functional, cell-based.
The target of assay [9] is T1, Nicotinamide phosphoribosyltransferase. Put plainly: Inhibition of nicotinamide phosphoribosyltransferase-catalyzed conversion of nicotinamide to nicotinamide mononucleotide at 10 uM.
Target sequence in this assay (P43490 whole entry, looked up): as the sequence (P43490 whole entry) above

pEC50, pIC50: −log10 of the molar value. Active and inactive are the calls of the source. No cut-off for these calls is given here.

Sequence of Thymidylate synthase (P04818 whole entry): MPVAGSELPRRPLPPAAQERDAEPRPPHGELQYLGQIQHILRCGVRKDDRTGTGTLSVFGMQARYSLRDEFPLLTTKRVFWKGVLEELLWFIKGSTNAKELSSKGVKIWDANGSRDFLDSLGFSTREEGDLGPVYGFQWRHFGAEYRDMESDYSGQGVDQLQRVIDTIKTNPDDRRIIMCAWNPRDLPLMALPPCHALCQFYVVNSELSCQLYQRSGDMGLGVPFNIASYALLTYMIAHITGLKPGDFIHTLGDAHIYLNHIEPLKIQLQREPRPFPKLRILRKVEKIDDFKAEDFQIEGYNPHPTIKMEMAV

For `CC(C)=CCN(Cc1cc2c(=O)n(C)c(C)nc2cc1Cl)c1ccc(C(=O)NCc2cccnc2)cc1`, the pEC50 (commonly the negative decadic logarithm of the EC50, by convention in mol/L) in [1] is below 5.00. Besides, in [2], the Activity stood at 0.0095 µM. For the same compound, the pIC50 (as a rule, the IC50 on a negative log10 scale, so that one unit is a factor of ten) in [3] was 7.96. The inhibitory concentration in assay [4] came out at 0.0018 µM.
As for `C#CCN(Cc1cc2c(=O)[nH]c(C)nc2cc1Br)c1ccc(C(=O)NCc2ccccn2)cc1`, the pIC50 in [5] was 6.81. Moreover, in assay [6], the inhibition (in general, the percentage by which the read-out fell short of the control) was 90%.
As for `O=C(CCCCCCCn1cc(-c2cccnc2)nn1)Nc1ccccc1-c1ccccc1`, the pIC50 in [7] is 8.52.
Regarding `C#CCN(Cc1cc2c(O)nc(C)nc2cc1Br)c1ccc(C(=O)NCc2cccnc2)cc1`, the pEC50 in assay [8] is 8.55.
Turning to `CC(C)=CCN(Cc1cc2c(=O)n(C)cnc2cc1Cl)c1ccc(C(=O)NCc2cccnc2)cc1`, the negative-log EC50 (pEC50) in [1] is below 5.00. Also, the Activity in assay [2] amounted to 0.0073 µM. Besides, the pIC50 in assay [3] was 8.59. In addition, the inhibitory concentration in assay [4] was 0.0005 µM.
`C#CCN(Cc1cc2c(=O)n(C)c(CN3CCN(C)CC3)nc2cc1Cl)c1ccc(C(=O)NCc2cccnc2)cc1` had a pEC50 in [8] of 9.31. Also, the Activity in assay [2] stood at 0.00046 µM. Further, the pIC50 in assay [3] is 9.51. For the same compound, the inhibitory concentration in assay [4] came to 5e-05 µM.
As to `CC(C)=CCN(Cc1ccccc1Cl)c1ccc(C(=O)NCc2cccnc2)cc1`, the negative logarithm of the EC50 (pEC50) in assay [1] is below 5.00. Also, the Activity in assay [2] is 0.016 µM. Besides, the pIC50 in [3] is 8.72. Moreover, in assay [4], the inhibitory concentration amounted to 0.0032 µM.
Turning to `CC(C)CCN(Cc1ccccc1Cl)c1ccc(C(=O)NCc2cccnc2)cc1`, the pEC50 in assay [1] was below 5.00. For the same compound, the Activity in assay [2] came to 0.39 µM. The compound also had a negative-log IC50 (pIC50) in [3] of 8.21. In addition, the inhibitory concentration in assay [4] turned out to be 0.0079 µM.
The compound `C#CCN(Cc1ccc2nc(C)n(C)c(=O)c2c1)c1ccc(C(=O)NCC2CCCNC2)cc1` (configuration not stated) gave a pIC50 in assay [3] below 5.00. Moreover, the inhibition result in assay [9] was “inactive”.
Take `Cn1cnc2cc(Cl)c(CN(CC(N)=O)c3ccc(C(=O)NCc4cccnc4)cc3)cc2c1=O`: in assay [1], the pEC50 is below 5.00. Besides, the Activity in assay [2] is above 10 µM. This compound showed a pIC50 in [3] of 7.25. The inhibitory concentration in assay [4] is above 1 µM.
With `C#CCN(Cc1ccccc1Cl)c1ccc(C(=O)NCc2cccnc2)cc1`, the pEC50 in assay [1] was below 5.00. For the same compound, the Activity in assay [2] is 2.4 µM. Also, the pIC50 in assay [3] was 8.38. In [4], the inhibitory concentration was 0.15 µM.
Consider `CC(C)=CC(=O)N(Cc1cc2c(=O)n(C)cnc2cc1Cl)c1ccc(C(=O)NCc2cccnc2)cc1`, for which the Activity in [2] stood at 4.1 µM. Also, the pIC50 in assay [3] was 6.18. Also, the inhibitory concentration in assay [4] turned out to be 0.37 µM.
For the compound `Cc1nc2ccc(CN(C(=O)C3CC3)c3ccc(C(=O)NCc4cccnc4)cc3)cc2c(=O)n1C`, the Activity in [2] was above 10 µM. The pIC50 in assay [3] is below 5.00. For the same compound, in assay [4], the inhibitory concentration came to 2.6 µM.
The compound `C#CCN(Cc1cc2c(=O)[nH]c(C)nc2cc1Br)c1ccc(C(=O)NCc2ccncc2)cc1` gave a pIC50 in assay [5] of 6.81.
On to `Nc1nc(N)c2c(CCc3ccc(C(=O)NCc4cccnc4)cc3)c[nH]c2n1`, for which, in assay [2], the Activity is above 10 µM. In addition, in [3], the pIC50 was 6.22. The inhibitory concentration in assay [4] is above 5 µM.
In assay [2], `Cc1nc2c(c(=O)[nH]1)CN(C(=O)c1ccc(C(=O)NCc3cccnc3)cc1)CC2` had an Activity above 10 µM. The pIC50 in assay [3] was 5.14. Further, the inhibitory concentration in assay [4] was above 5 µM.
The corresponding values for `CC(C)=CC(=O)N(Cc1ccc2nc(C)n(C)c(=O)c2c1)c1ccc(C(=O)NCc2cccnc2)cc1` are above 10 µM, below 5.00 and 2.2 µM.
For the compound `Cc1nc2c(c(=O)[nH]1)CN(C(=O)Nc1ccc(C(=O)NCc3cccnc3)cc1)CC2`, the Activity in assay [2] is above 10 µM. Besides, the pIC50 in assay [3] was 7.54. In addition, in [4], the inhibitory concentration is above 5 µM.
The compound `C#CCN(Cc1ccc2nc(C)n(C)c(=O)c2c1)c1ccc(C(=O)NCc2ccc(Cl)cc2)cc1` gave an Activity in assay [2] above 10 µM. Moreover, the negative logarithm of the IC50 (pIC50) in assay [3] was 6.82. Besides, in assay [4], the inhibitory concentration is above 5 µM.
Consider `CC(C)=CCN(Cc1ccc2ncn(C)c(=O)c2c1)c1ccc(C(=O)NCc2cccnc2)cc1`, for which the Activity in [2] was 0.004 µM. The same compound gave a pIC50 in assay [3] of 8.92. For the same compound, the inhibitory concentration in assay [4] was 0.0004 µM.
In assay [2], `Cn1cnc2cc(Cl)c(CN(CC3CC3)c3ccc(C(=O)NCc4cccnc4)cc3)cc2c1=O` had an Activity of 0.11 µM. For the same compound, the pIC50 in [3] was 7.89. For the same compound, the inhibitory concentration in assay [4] turned out to be 0.012 µM.

The values are drawn from ChEMBL document CHEMBL1800028, “Analogues of 4-[(7-Bromo-2-methyl-4-oxo-3H-quinazolin-6-yl)methylprop-2-ynylamino]-N-(3-pyridylmethyl)benzamide (CB-30865) as potent inhibitors of nicotinamide phosphoribosyltransferase (Nampt)” (J Med Chem, 2010).
